Laboratory results from ChEMBL document CHEMBL1828622, “Structure-based design and synthesis of 1,3-oxazinan-2-one inhibitors of 11β-hydroxysteroid dehydrogenase type 1” (J Med Chem, 2011).

Tests used:
[1] = AUC (infinity) in rat at 10 mg/kg, po; assay type: ADME, organism-based; parameters: time infinity, dose 10 mg/kg, route oral; details: plasma
How it was run: (§1)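 Rat pharmacokinetics after single iv dose of 2 mg/kg and oral dose of 10 mg/kg; oral vehicle differs by compound: 10% ethanol/10% Tween 80 (polysorbate 80)/80% PEG 400 solution, the same with 1% DMSO, or 0.5% methyl cellulose in deionized water suspension. Readouts: oral AUC(inf), oral t1/2, iv clearance, oral bioavailability F.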

[2] = Oral bioavailability in rat at 10 mg/kg; assay type: ADME, organism-based; details: in vivo; how it was run: as §1
[3] = AUC (infinity) in dog at 2 mg/kg, po; assay type: ADME, organism-based, Canis lupus familiaris; parameters: time infinity, dose 2 mg/kg, route oral; details: plasma
[4] = AUC (infinity) in cynomolgus monkey at 2 mg/kg, po; assay type: ADME, organism-based, Macaca fascicularis; parameters: time infinity, dose 2 mg/kg, route oral; details: plasma
[5] = Oral bioavailability in dog at 2 mg/kg; assay type: ADME, organism-based, Canis lupus familiaris; details: in vivo
[6] = Oral bioavailability in cynomolgus monkey at 2 mg/kg; assay type: ADME, organism-based, Macaca fascicularis; details: in vivo
[7] = Biodistribution in mouse liver at 30 mg/kg, po administered as single dose measured after 1 hr by LC-MS/MS method; assay type: ADME, organism-based; parameters: dose 30 mg/kg, route oral; details: read-out: Drug uptake
How it was run: (§2)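 Mice (n = 3) given single oral 30 mg/kg dissolved in 10% ethanol/10% Tween 80/80% PEG 400; tissues collected at sacrifice at 1, 4 and 8 h, snap frozen, later thawed and homogenized in 0.05 M BES pH 7; compound extracted into acetonitrile and quantified by LC-MS/MS against standard curves prepared separately in each tissue matrix.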

[8] = Biodistribution in mouse liver at 30 mg/kg, po administered as single dose measured after 4 hrs by LC-MS/MS method; assay type: ADME, organism-based; parameters: dose 30 mg/kg, route oral; details: read-out: Drug uptake; how it was run: as §2
[9] = Biodistribution in mouse liver at 30 mg/kg, po administered as single dose measured after 8 hrs by LC-MS/MS method; assay type: ADME, organism-based; parameters: dose 30 mg/kg, route oral; details: read-out: Drug uptake; how it was run: as §2
[10] = Biodistribution in mouse adipose tissue at 30 mg/kg, po administered as single dose measured after 1 hr by LC-MS/MS method; assay type: ADME, organism-based; parameters: dose 30 mg/kg, route oral; details: read-out: Drug uptake; how it was run: as §2
[11] = Biodistribution in mouse adipose tissue at 30 mg/kg, po administered as single dose measured after 4 hrs by LC-MS/MS method; assay type: ADME, organism-based; parameters: dose 30 mg/kg, route oral; details: read-out: Drug uptake; how it was run: as §2
[12] = Biodistribution in mouse adipose tissue at 30 mg/kg, po administered as single dose measured after 8 hrs by LC-MS/MS method; assay type: ADME, organism-based; parameters: dose 30 mg/kg, route oral; details: read-out: Drug uptake; how it was run: as §2
[13] = Biodistribution in mouse plasma at 30 mg/kg, po administered as single dose measured after 1 hr by LC-MS/MS method; assay type: ADME, organism-based; parameters: dose 30 mg/kg, route oral; details: read-out: Drug uptake; how it was run: as §2
[14] = Biodistribution in mouse plasma at 30 mg/kg, po administered as single dose measured after 4 hrs by LC-MS/MS method; assay type: ADME, organism-based; parameters: dose 30 mg/kg, route oral; details: read-out: Drug uptake; how it was run: as §2
[15] = Biodistribution in mouse plasma at 30 mg/kg, po administered as single dose measured after 8 hrs by LC-MS/MS method; assay type: ADME, organism-based; parameters: dose 30 mg/kg, route oral; details: read-out: Drug uptake; how it was run: as §2

## C[C@@H](c1ccc(-c2ccc(F)cc2F)cc1)N1CC[C@](CCCO)(c2ccccc2)OC1=O
[1]
  AUC(0-inf): 915 ng·h/mL
[2]
  bioavailability: 19%

## C[C@@H](c1ccc(-c2ccc(F)cc2)cc1)N1CC[C@](CCO)(c2ccc(F)cc2)OC1=O
[1]
  AUC(0-inf): 3170 ng·h/mL
[2]
  bioavailability: 83%

## C[C@@H](c1ccc(-c2ccc(F)cc2)cc1)N1CC[C@](CCCO)(c2ccccc2)OC1=O
[1]
  AUC(0-inf): 450 ng·h/mL
[2]
  bioavailability: 23%

## C[C@@H](c1ccc(-c2ccc(F)cc2F)cc1)N1CC[C@](CCO)(c2ccc(F)cc2)OC1=O
[1]
  AUC(0-inf): 3870 ng·h/mL
[3]
  AUC(0-inf): 584 ng·h/mL
[4]
  AUC(0-inf): 1500 ng·h/mL
[2]
  bioavailability: 94%
[5]
  bioavailability: 16%
[6]
  bioavailability: 26%
[7]
  concentration at 1 h: 15300 ng/mL
[8]
  concentration at 4 h: 9810 ng/mL
[9]
  concentration at 8 h: 1900 ng/mL
[10]
  concentration at 1 h: 5520 ng/mL
[11]
  concentration at 4 h: 3160 ng/mL
[12]
  concentration at 8 h: 632 ng/mL
[13]
  concentration at 1 h: 5930 ng/mL
[14]
  concentration at 4 h: 3260 ng/mL
[15]
  concentration at 8 h: 573 ng/mL

## O=C1OC(CCO)(c2ccccc2)CCN1c1cccc(-c2ccc(F)cc2F)c1 (stereo not given)
[1]
  AUC(0-inf): 1040 ng·h/mL
[2]
  bioavailability: 44%

## Cc1cccc(N2CCC(C)(c3ccccc3)OC2=O)c1 (single isomer, unassigned; isomer 1)
[1]
  AUC(0-inf): 99 ng·h/mL
[2]
  bioavailability: 4%
